Measured values from ChEMBL document CHEMBL4602672, “Isolation, Identification, and Decomposition of Antibacterial Dialkylresorcinols from a Chinese Pseudomonas aurantiaca Strain” (2020).
Calls of active or inactive are those of the source. The rule behind the calls is not given here.

How the values were obtained:
Enterococcus hirae [1] = test: Antibacterial activity against Enterococcus hirae ATCC 8043 assessed as reduction in microbial growth after 24 hrs by agar well diffusion assay; format: functional; details: ATCC 8043, 24 h
[2] = system: Staphylococcus epidermidis; test: Antibacterial activity against Staphylococcus epidermidis ATCC 14990 assessed as reduction in microbial growth at 0.06 to 133 ug/ml after 24 hrs by agar well diffusion assay; format: functional, organism-based
Procedure, shortened: (§1)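 Modified literature MIC protocol against ATCC pathogens. Antibiotics served as positive control and sterile water with DMSO (<5%) as negative control. For the related well-diffusion work, test samples were dissolved in sterile water with DMSO (<5%). MIC given in μg/mL.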

Staphylococcus aureus [3] = test: Antibacterial activity against Staphylococcus aureus ATCC 12600 assessed as reduction in microbial growth at 0.06 to 133 ug/ml after 24 hrs by agar well diffusion assay; format: functional, organism-based; procedure, shortened: as §1
Bacillus subtilis [4] = test: Antibacterial activity against Bacillus subtilis ATCC 6633 assessed as reduction in microbial growth after 24 hrs by agar well diffusion assay; format: functional; details: ATCC 6633, 24 h
Bacillus subtilis [5] = test: Antibacterial activity against Bacillus subtilis ATCC 6633 assessed as reduction in microbial growth at 0.06 to 133 ug/ml after 24 hrs by agar well diffusion assay; format: functional, organism-based; procedure, shortened: as §1
Streptococcus mutans [6] = test: Antibacterial activity against Streptococcus mutans ATCC 25175 assessed as reduction in microbial growth after 24 hrs by agar well diffusion assay; format: functional; details: ATCC 25175, 24 h
Enterococcus hirae [7] = test: Antibacterial activity against Enterococcus hirae ATCC 8043 assessed as reduction in microbial growth at 0.06 to 133 ug/ml after 24 hrs by agar well diffusion assay; format: functional, organism-based; procedure, shortened: as §1
Staphylococcus aureus [8] = test: Antibacterial activity against Staphylococcus aureus ATCC 12600 assessed as reduction in microbial growth after 24 hrs by agar well diffusion assay; format: functional; details: ATCC 12600, 24 h
[9] = system: Staphylococcus epidermidis; test: Antibacterial activity against Staphylococcus epidermidis ATCC 14990 assessed as reduction in microbial growth after 24 hrs by agar well diffusion assay; format: functional; details: ATCC 14990, 24 h
Streptococcus mutans [10] = test: Antibacterial activity against Streptococcus mutans ATCC 25175 assessed as reduction in microbial growth at 0.06 to 133 ug/ml after 24 hrs by agar well diffusion assay; format: functional, organism-based

## CC1(C)S[C@@H]2[C@H](NC(=O)[C@H](N)c3ccccc3)C(=O)N2[C@H]1C(=O)O [AMPICILLIN]
Enterococcus hirae [1]
  MIC: 1.1 µg/mL

## CCCCCCC1=C(O)C(=O)C(CCCCC)=CC1=O
Enterococcus hirae [1]
  MIC: 133 µg/mL
[2]
  Activity: inactive
Staphylococcus aureus [3]
  Activity: inactive
Bacillus subtilis [4]
  MIC: 33.4 µg/mL
Bacillus subtilis [5]
  Activity: inactive
Streptococcus mutans [6]
  MIC: 66.7 µg/mL

## CCCCCCCC1=CC(=O)C(CCCCCC)=C(O)C1=O
Enterococcus hirae [7]
  Activity: inactive
[2]
  Activity: inactive
Bacillus subtilis [5]
  Activity: inactive
Staphylococcus aureus [8]
  MIC: 133 µg/mL
Streptococcus mutans [6]
  MIC: 133 µg/mL

## CCCCCCC1=C(O)C(=O)C(CCCCC)=C(C2=C(CCCCC)C(=O)C(O)=C(CCCCCC)C2=O)C1=O
Enterococcus hirae [7]
  Activity: inactive
[2]
  Activity: inactive
Bacillus subtilis [4]
  MIC: 133 µg/mL
Staphylococcus aureus [8]
  MIC: 133 µg/mL
Streptococcus mutans [6]
  MIC: 133 µg/mL

## CCCCCCc1c(O)cc(CCCCC)cc1O [RESORSTATIN]
[9]
  MIC: 4.2 µg/mL
Enterococcus hirae [1]
  MIC: 4.2 µg/mL
Bacillus subtilis [4]
  MIC: 8.4 µg/mL
Staphylococcus aureus [8]
  MIC: 4.2 µg/mL
Streptococcus mutans [6]
  MIC: 4.2 µg/mL

## CN[C@H](CC(C)C)C(=O)N[C@H]1C(=O)N[C@@H](CC(N)=O)C(=O)N[C@H]2C(=O)N[C@H]3C(=O)N[C@H](C(=O)N[C@H](C(=O)O)c4cc(O)cc(O)c4-c4cc3ccc4O)[C@H](O)c3ccc(c(Cl)c3)Oc3cc2cc(c3O[C@@H]2O[C@H](CO)[C@@H](O)[C@H](O)[C@H]2O[C@H]2C[C@](C)(N)[C@H](O)[C@H](C)O2)Oc2ccc(cc2Cl)[C@H]1O [VANCOMYCIN]
Bacillus subtilis [4]
  MIC: 1.1 µg/mL

## CCCCCCCc1cc(O)c(CCCCCC)c(O)c1
[9]
  MIC: 8.3 µg/mL
Enterococcus hirae [1]
  MIC: 33.4 µg/mL
Bacillus subtilis [4]
  MIC: 66.7 µg/mL
Staphylococcus aureus [8]
  MIC: 1.1 µg/mL
Streptococcus mutans [6]
  MIC: 33.4 µg/mL

## Oc1ccc2nc3ccccc3nc2c1
Enterococcus hirae [7]
  Activity: inactive
[9]
  MIC: 33.4 µg/mL
Staphylococcus aureus [3]
  Activity: inactive
Bacillus subtilis [5]
  Activity: inactive
Streptococcus mutans [10]
  Activity: inactive

## CCCCCCC1=C(O)C(=O)C(CCCCC)=C(c2c(CCCCC)cc(O)c(CCCCCC)c2O)C1=O
Enterococcus hirae [7]
  Activity: inactive
[2]
  Activity: inactive
Staphylococcus aureus [3]
  Activity: inactive
Streptococcus mutans [6]
  MIC: 133 µg/mL

## CCCCCCC(=O)C1(O)C=C(CCCCC)C(=O)O1 (stereo not given)
[9]
  MIC: 66.7 µg/mL
Enterococcus hirae [1]
  MIC: 133 µg/mL
Bacillus subtilis [4]
  MIC: 66.7 µg/mL
Staphylococcus aureus [8]
  MIC: 33.4 µg/mL
Streptococcus mutans [6]
  MIC: 133 µg/mL

## CCCCCCCC1=CC(O)(C(=O)CCCCCC)OC1=O (stereo not given)
[9]
  MIC: 33.4 µg/mL
Enterococcus hirae [1]
  MIC: 66.7 µg/mL
Bacillus subtilis [4]
  MIC: 33.4 µg/mL
Staphylococcus aureus [8]
  MIC: 16.7 µg/mL
Streptococcus mutans [6]
  MIC: 133 µg/mL

## CC1(C)S[C@@H]2[C@H](NC(=O)Cc3ccccc3)C(=O)N2[C@H]1C(=O)O [PENICILLIN G]
[9]
  MIC: 0.52 µg/mL
Staphylococcus aureus [8]
  MIC: 0.26 µg/mL
Streptococcus mutans [6]
  MIC: 1.1 µg/mL
